From ChEMBL document CHEMBL1132718, “Design and synthesis of imidazoline derivatives active on glucose homeostasis in a rat model of type II diabetes. 2. Syntheses and biological activities of 1,4-dialkyl-, 1,4-dibenzyl, and 1-benzyl-4-alkyl-2-(4',5'-dihydro-1'H-imidazol-2'-yl)piperazines and isosteric analogues of imidazoline” (J Med Chem, 1999) come the findings set out here.

For data set [1], the system named is Rattus norvegicus. Nature of the data set: Percent of variation of glycemia value 30 mins after glucose administration by intraperitoneal dose of 100 uM/Kg to STZ rats compared to untreated rats. It counts as functional. Also on record: unit: %. In outline:
(§1)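 STZ-diabetic rats: 3-month-old male Wistar (250 g) given streptozotocin 35 mg/kg iv. Single ip dose of 100 µmol/kg, then iv glucose 0.5 g/kg for IVGTT. Read-outs: ΔG (glycemia increment over baseline integrated over 30 min), G30 (glycemia at 30 min), K (disappearance rate 5–30 min). Expressed as percent variation versus untreated STZ rats, normalized to nondiabetic controls; 4–8 rats per compound, ±SEM.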

Data set [2] concerns Rattus norvegicus. Nature of the data set: Rate of glucose disappearance between 5 and 30 min after glucose administration with an intraperitoneal administration of 100 (umol/kg) to STZ rats. It counts as functional, organism-based. In outline: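 Three-month-old male Wistar rats (250 g) made diabetic with streptozotocin 35 mg/kg iv. Single ip dose of 100 µmol/kg, then IVGTT with glucose 0.5 g/kg iv. K is the rate of glucose disappearance between 5 and 30 min after the glucose load. Expressed as percent variation between treated and untreated diabetic rats, relative to nondiabetic controls. 4–8 rats per compound, ±SEM.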

Data set [3] has as its system Rattus norvegicus. Nature of the data set: Incremental glycemia values over baseline integrated over 30 min after glucose administration (iv) at a concentration 0.5 g/kg. It counts as functional. More on the design: unit: %. In outline: as §1
Data set [4] can be described thus: Partition coefficient (logP). It counts as physicochemical. Conditions: octanol/water.
The subject of data set [5] is Rattus norvegicus. Nature of the data set: Percent of variation of glycemia value 30 mins after glucose administration with a peroral administration of 100 umol/kg to STZ rats. It counts as functional. Also on record: unit: %. An outline of the steps: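 Oral (po) dosing at 100 µmol/kg in STZ rats (male Wistar, 3 months old, 250 g, streptozotocin 35 mg/kg iv), followed by IVGTT with glucose 0.5 g/kg iv. G30 (glycemia 30 min after the glucose load) is expressed as percent variation between treated and untreated STZ rats, relative to nondiabetic controls.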

As for `C/N=C(/N)C1CN(C(C)C)CCN1C(C)C` (configuration not stated), in the data set with Rattus norvegicus [1], the G30 amounted to 77. In the data set with Rattus norvegicus [2], this compound had a K of 62. Moreover, the “Delta G” value with Rattus norvegicus [3] is 43.

As usually defined, the logP is a log measure of how a compound divides between an organic and an aqueous phase. In data set [4], `CC(C)N1CCN(C(C)C)C(C2=NCCN2)C1` (configuration not stated) registered a logP of 1.15. For the same compound, the G30 with Rattus norvegicus [1] was determined as 89; with Rattus norvegicus [5], 73. In the data set on Rattus norvegicus [2], this compound returned a K of 47. In addition, the “Delta G” value in the data set on Rattus norvegicus [3] is 138.

The compound `CC(C)CN1CCN(C)C(C2=NCCN2)C1` (configuration not stated) came in with a G30 in the data set with Rattus norvegicus [1] of 21. Besides, in the data set on Rattus norvegicus [2], the K worked out at 42. In the data set with Rattus norvegicus [3], the “Delta G” value was 40.

The compound `C=C(C)CN1CCN(CC(C)C)C(C2=NCCN2)C1` (configuration not stated) showed a G30 in the data set with Rattus norvegicus [1] of 41. Further, in the data set with Rattus norvegicus [2], the K was 76. The “Delta G” value in the data set with Rattus norvegicus [3] was determined as 53.

Consider `c1ccc(C(CC2=NCCN2)c2ccccn2)cc1` (configuration not stated) [MIDAGLIZOLE], for which the G30 in the data set on Rattus norvegicus [1] was 121. For the same compound, the “Delta G” value in the data set with Rattus norvegicus [3] amounted to 32.

Regarding `CN1CCN(Cc2ccc(Cl)cc2Cl)C(CC2=NCCN2)C1` (configuration not stated), the G30 in the data set on Rattus norvegicus [1] came to 42. In addition, the K in the data set on Rattus norvegicus [2] was 91. In the data set with Rattus norvegicus [3], the “Delta G” value turned out to be 19.

In the case of `c1ccc2c(c1)OCC(C1=NCCN1)O2` (configuration not stated) [IDAZOXAN], the G30 in the data set with Rattus norvegicus [1] turned out to be 48. The K in the data set on Rattus norvegicus [2] came to 79. For the same compound, the “Delta G” value in the data set with Rattus norvegicus [3] stood at 8.

Regarding `CCC(C)CN1CCN(CC(C)CC)C(C2=NCCN2)C1` (configuration not stated), the logP in data set [4] amounted to 3.22. The G30 in the data set on Rattus norvegicus [1] is on record as 83; in the data set with Rattus norvegicus [5] it was 4.3. Also, the K in the data set with Rattus norvegicus [2] is 82. In addition, the “Delta G” value with Rattus norvegicus [3] worked out at 104.

With `CN1CCN(Cc2ccc(Cl)cc2Cl)C(C2=NCCCN2)C1` (configuration not stated), the G30 in the data set with Rattus norvegicus [1] was 30. This compound also displayed a K in the data set on Rattus norvegicus [2] of 38. Moreover, in the data set on Rattus norvegicus [3], the “Delta G” value worked out at 47.

Take `CN1CCN(Cc2ccccc2Cl)C(C2=NCCO2)C1` (configuration not stated): in the data set on Rattus norvegicus [1], the G30 is on record as 0. For the same compound, in the data set on Rattus norvegicus [2], the K turned out to be 0. The “Delta G” value with Rattus norvegicus [3] is 8.

`COc1ccccc1CN1CCN(C)CC1CC1=NCCN1` (configuration not stated) gave a G30 in the data set on Rattus norvegicus [1] of 36. In the data set with Rattus norvegicus [2], the K was 53. In addition, in the data set on Rattus norvegicus [3], the “Delta G” value was 31.

In the data set with Rattus norvegicus [1], `CN1CCN(c2ccccc2)C(C2=NCCN2)C1` (configuration not stated) gave a G30 of 28. Besides, the K in the data set on Rattus norvegicus [2] worked out at 39. Also, the “Delta G” value with Rattus norvegicus [3] stood at 6.

Turning to `CN1CCN(Cc2ccc(Cl)cc2Cl)C(C2=NCCN2C)C1` (configuration not stated), the G30 in the data set with Rattus norvegicus [1] came out at 75. Besides, the K in the data set with Rattus norvegicus [2] stood at 64. The “Delta G” value in the data set with Rattus norvegicus [3] is 24.

`C=C(C)CN1CCN(CC(=C)C)C(C2=NCCN2)C1` (configuration not stated): the log partition coefficient (logP) in data set [4] came to 1.45. Moreover, the values for the G30 in the data set with Rattus norvegicus [1] and in the data set on Rattus norvegicus [5] were 96 and 0, respectively. Also, in the data set with Rattus norvegicus [2], the K is 117. For the same compound, the “Delta G” value with Rattus norvegicus [3] is reported as 116.

On to `C1CNC(C2CN(C(C3CC3)C3CC3)CCN2C(C2CC2)C2CC2)=N1` (configuration not stated), for which, in the data set with Rattus norvegicus [1], the G30 came to 89. This compound also showed a K in the data set with Rattus norvegicus [2] of 41. Also, in the data set on Rattus norvegicus [3], the “Delta G” value amounted to 24.

Take `CC(C)N1CCN(c2ccccc2)C(C2=NCCN2)C1` (configuration not stated): the G30 in the data set with Rattus norvegicus [1] is 91. The K in the data set on Rattus norvegicus [2] was 102. Besides, the “Delta G” value in the data set on Rattus norvegicus [3] stood at 11.

Compound `C/N=C(/N)C1CN(Cc2ccccc2)CCN1Cc1ccccc1` (configuration not stated) displayed a G30 in the data set on Rattus norvegicus [1] of 62. The compound also returned a K in the data set on Rattus norvegicus [2] of 60. Further, the “Delta G” value with Rattus norvegicus [3] is 50.

In data set [4], `CC(C)CN1CCN(CC(C)C)C(C2=NCCN2)C1` (configuration not stated) had a logP of 2.18. For the same compound, the G30 in the data set on Rattus norvegicus [1] is 89; in the data set on Rattus norvegicus [5], 66. In addition, the K in the data set with Rattus norvegicus [2] was 79. For the same compound, the “Delta G” value in the data set on Rattus norvegicus [3] stood at 141.

Compound `CN1CCN(Cc2ccc(Cl)cc2Cl)C(c2ncc[nH]2)C1` (configuration not stated) came in with a G30 in the data set on Rattus norvegicus [1] of 14. This compound returned a K with Rattus norvegicus [2] of 37. In the data set on Rattus norvegicus [3], the “Delta G” value was 0.

As for `C=CCN1CCN(CC=C)C(C2=NCCN2)C1` (configuration not stated), in the data set with Rattus norvegicus [1], the G30 is 30. This compound also registered a K in the data set on Rattus norvegicus [2] of 35. Also, in the data set with Rattus norvegicus [3], the “Delta G” value came to 19.

The compound `CC(C)N1CCN(c2ccccc2)CC1C1=NCCN1` (configuration not stated) came in with a G30 in the data set with Rattus norvegicus [1] of 15. The same compound came in with a K with Rattus norvegicus [2] of 60. The “Delta G” value in the data set with Rattus norvegicus [3] is given as 0.

Compound `CC(C)N1CCN(C(C)C)C(CC2=NCCN2)C1` (configuration not stated) yielded a G30 in the data set on Rattus norvegicus [1] of 0. This compound also gave a K in the data set with Rattus norvegicus [2] of 79. In the data set on Rattus norvegicus [3], the “Delta G” value is given as 27.

In the data set with Rattus norvegicus [1], `c1ccc(CN2CCN(Cc3ccccc3)C(CC3=NCCN3)C2)cc1` (configuration not stated) returned a G30 of 0. Further, in the data set with Rattus norvegicus [2], the K turned out to be 49.

On to `N=C(N)C1CN(Cc2ccccc2)CCN1Cc1ccccc1` (configuration not stated), for which, in the data set with Rattus norvegicus [1], the G30 worked out at 65. The compound also displayed a K with Rattus norvegicus [2] of 65. Besides, the “Delta G” value with Rattus norvegicus [3] came out at 55.

As to `C1CCC(N2CCN(C3CCCC3)C(C3=NCCN3)C2)C1` (configuration not stated), in the data set with Rattus norvegicus [1], the G30 is reported as 103. In the data set with Rattus norvegicus [2], this compound displayed a K of 23. In addition, in the data set on Rattus norvegicus [3], the “Delta G” value is listed as 58.

In the data set with Rattus norvegicus [1], `CN1CCN(c2ccccc2Cl)CC1C1=NCCN1` (configuration not stated) had a G30 of 17. In addition, the K with Rattus norvegicus [2] was found to be 60. In the data set on Rattus norvegicus [3], the “Delta G” value came out at 10.

In turn, `CN1CCN(C(C2CC2)C2CC2)C(C2=NCCN2)C1` (configuration not stated) gave a G30 in the data set on Rattus norvegicus [1] of 55. Moreover, the K in the data set on Rattus norvegicus [2] was 47. Further, in the data set on Rattus norvegicus [3], the “Delta G” value stood at 101.

Consider `C=CCN1CCN(CC(C)C)C(C2=NCCN2)C1` (configuration not stated), for which the log partition coefficient (logP) in data set [4] was 1.3. For the same compound, the G30 was determined as 55 with Rattus norvegicus [1] and 23 in the data set with Rattus norvegicus [5]. Also, the K with Rattus norvegicus [2] came out at 61. Also, in the data set with Rattus norvegicus [3], the “Delta G” value was determined as 115.

Consider `CC(C)CN1CCN(C)CC1C1=NCCN1` (configuration not stated), for which the G30 with Rattus norvegicus [1] came out at 48. The K with Rattus norvegicus [2] is 55. The “Delta G” value with Rattus norvegicus [3] was determined as 113.

For `CC(C)(C)CN1CCN(CC(C)(C)C)C(C2=NCCN2)C1` (configuration not stated), in the data set on Rattus norvegicus [1], the G30 worked out at 81. This compound also yielded a K in the data set on Rattus norvegicus [2] of 67. Besides, the “Delta G” value with Rattus norvegicus [3] is recorded as 54.

`CN1CCN(Cc2ccc(Cl)cc2Cl)C(C2=NCCN2)C1` (configuration not stated) yielded a logP in data set [4] of 2.21. In addition, the G30 in the data set on Rattus norvegicus [1] turned out to be 112; in the data set on Rattus norvegicus [5], 64. The “Delta G” value in the data set on Rattus norvegicus [3] was 105.
